Drawing on ChEMBL document CHEMBL1926673, “Synthesis, molecular docking study and antitumor activity of novel 2-phenylindole derivatives” (Eur J Med Chem, 2012), this text covers IC50 for 44 compounds.

The test system of one assay is MCF7. The experiment in a line: Cytotoxicity against human MCF7 cells after 48 hrs by SRB assay. The assay is classed as functional, cell-based. The settings on record: MCF7, 48 h. Summed up:
(§1)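 Cells seeded at 10⁴ per well and allowed to attach for 24 h, then exposed to compounds at 0, 1, 2.5 and 10 (four levels), triplicate wells per dose, for 48 h at 37 C in 5% CO₂. Cells were then fixed, washed and stained with sulforhodamine B. Excess dye was removed with acetic acid, and bound dye was recovered in Tris EDTA buffer. Results are given as IC₅₀.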

A further assay concerns MDA-MB-231. The experiment in a line: Cytotoxicity against human MDA-MB-231 cells after 48 hrs by SRB assay. The assay is classed as functional, cell-based. The settings on record: MDA-MB-231, 48 h. Summed up:
as §1

For orientation: IC50 means the concentration that inhibits the measured activity by half. Higher therefore signals lower potency. `Oc1ccc(-c2[nH]c3ccccc3c2-c2nc3ccccc3o2)cc1`: the IC50 came out at 17.5 nM in the assay on MCF7 and 15.3 nM in the assay on MDA-MB-231.
`Oc1ccc(-c2[nH]c3ccccc3c2-c2ncc[nH]2)cc1`: in the assay with MCF7, the 50% inhibitory concentration (IC50) was 28.4 nM.
The same measure, in the same setting: under `O=C1NC(=O)C(=Cc2c(-c3ccc(O)cc3)[nH]c3ccccc23)C(=O)N1` stands 41.8 nM; under `CCOC(=O)COc1ccc(-c2cc3ccccc3[nH]2)cc1`, 102 nM.
Turning to `O=C(N/N=C/c1c(-c2ccc(O)cc2)[nH]c2ccccc12)c1ccc([N+](=O)[O-])cc1`, the concentration for half-maximal inhibition (IC50) came to 1.6 nM in the assay with MCF7 and 32.5 nM in the assay with MDA-MB-231.
For the compound `Oc1ccc(-c2[nH]c3ccccc3c2/C=N/Nc2ccccc2Cl)cc1`, the figures for the half-inhibitory concentration (IC50) in the assay with MCF7 and in the assay on MDA-MB-231 were 5.7 nM and 31.6 nM, respectively.
With `Oc1ccc(-c2cc3ccccc3[nH]2)cc1`, the IC50 in the assay with MCF7 turned out to be 71.8 nM.
The same measure, in the same setting: as for `NC(=S)NNC(=O)COc1ccc(-c2cc3ccccc3[nH]2)cc1`, the figure is 44.7 nM.
Consider `Nc1ccccc1C(=O)N/N=C/c1c(-c2ccc(O)cc2)[nH]c2ccccc12`, for which the 50% inhibitory concentration (IC50) amounted to 17.9 nM with MCF7 and 29.7 nM with MDA-MB-231.
The corresponding values for `Nc1ccc(C(=O)N/N=C/c2c(-c3ccc(O)cc3)[nH]c3ccccc23)cc1` are 3.7 nM and 37.8 nM.
`Cc1cc(-c2ccccc2)nn1C(=O)COc1ccc(-c2cc3ccccc3[nH]2)cc1` showed a half-maximal inhibitory concentration (IC50) in the assay on MCF7 of 48.9 nM.
As to `Nc1ccc(-c2nnc(COc3ccc(-c4cc5ccccc5[nH]4)cc3)o2)cc1`, the concentration for half-maximal inhibition (IC50) in the assay on MCF7 was 48 nM.
Same read-out and setting: under `CC(=O)NNC(=O)COc1ccc(-c2cc3ccccc3[nH]2)cc1` stands 92.9 nM.
For the compound `O=C(N/N=C/c1c(-c2ccc(O)cc2)[nH]c2ccccc12)c1ccccc1`, the IC50 stood at 18.7 nM with MCF7 and 28.2 nM in the assay with MDA-MB-231.
`COC(=O)COc1ccc(-c2cc3ccccc3[nH]2)cc1` showed a half-maximal inhibitory concentration (IC50) with MCF7 of 35 nM.
Regarding `O=C(COc1ccc(-c2cc3ccccc3[nH]2)cc1)Nc1ccc(S(=O)(=O)Nc2nccs2)cc1`, the results for the 50% inhibitory concentration (IC50) in the assay on MCF7 and in the assay with MDA-MB-231 were 7.4 nM and 29 nM, respectively.
Turning to `NC(=O)COc1ccc(-c2cc3ccccc3[nH]2)cc1`, the IC50 in the assay with MCF7 came out at 37.6 nM.
Consider `O=Cc1c(-c2ccc(O)cc2)[nH]c2ccccc12`, for which the IC50 stood at 9 nM with MCF7 and 42.2 nM with MDA-MB-231.
`Oc1ccc(-c2[nH]c3ccccc3c2-c2nc3ccccc3[nH]2)cc1` yielded a half-maximal inhibitory concentration (IC50) in the assay on MCF7 of 23.5 nM.
Same read-out and setting: as for `O/N=C/c1c(-c2ccc(O)cc2)[nH]c2ccccc12`, the figure is 27.6 nM; as for `NNC(=O)COc1ccc(-c2cc3ccccc3[nH]2)cc1`, 20 nM.
Consider `Oc1ccc(-c2[nH]c3ccccc3c2/C=N/Nc2ccccc2)cc1`, for which the half-inhibitory concentration (IC50) in the assay on MCF7 was 6.7 nM; in the assay on MDA-MB-231, 25.1 nM.
`NC(=S)N/N=C/c1c(-c2ccc(O)cc2)[nH]c2ccccc12` showed a half-inhibitory concentration (IC50) in the assay on MCF7 of 32 nM.
For the compound `O=C(N/N=C/c1c(-c2ccc(O)cc2)[nH]c2ccccc12)c1ccc(Cl)cc1`, the results for the half-maximal inhibitory concentration (IC50) with MCF7 and in the assay on MDA-MB-231 were 3.8 nM and 37.2 nM, respectively.
The corresponding values for `c1ccc(-c2nnc(COc3ccc(-c4cc5ccccc5[nH]4)cc3)o2)cc1` are 13.7 nM and 18.3 nM.
In turn, `O=C1NC(=S)NC(=O)C1=Cc1c(-c2ccc(O)cc2)[nH]c2ccccc12` displayed an IC50 in the assay with MCF7 of 55.1 nM. In other words, the double-digit nanomolar range.
Compound `COC(=O)Oc1ccc(-c2cc3ccccc3[nH]2)cc1` had an IC50 in the assay on MCF7 of 93.6 nM.
In turn, `Nc1ccccc1-c1nnc(COc2ccc(-c3cc4ccccc4[nH]3)cc2)o1` came in with an IC50 with MCF7 of 26 nM.
As for `CC(=O)N/N=C/c1c(-c2ccc(O)cc2)[nH]c2ccccc12`, in the assay with MCF7, the IC50 was found to be 32.3 nM.
`CN(C)C(=O)COc1ccc(-c2cc3ccccc3[nH]2)cc1` registered an IC50 with MCF7 of 34.3 nM. This IC50 and that of the compound before are within 1.5-fold of each other.
For the compound `O=C(COc1ccc(-c2cc3ccccc3[nH]2)cc1)N1CCCC1`, the figures for the half-inhibitory concentration (IC50) in the assay on MCF7 and in the assay on MDA-MB-231 were 14.8 nM and 42.2 nM, respectively.
In turn, `Oc1ccccc1-c1nnc(COc2ccc(-c3cc4ccccc4[nH]3)cc2)o1` had a half-maximal inhibitory concentration (IC50) in the assay on MCF7 of 39 nM.
As for `O=C(COc1ccc(-c2cc3ccccc3[nH]2)cc1)Nc1ccncc1`, the IC50 in the assay with MCF7 was found to be 21.1 nM.
Same read-out and setting: under `NS(=O)(=O)c1ccc(NC(=O)COc2ccc(-c3cc4ccccc4[nH]3)cc2)cc1` stands 24.2 nM.
Still for that read-out and setting: under `COc1ccc2nc(-c3nnc(COc4ccc(-c5cc6ccccc6[nH]5)cc4)o3)ccc2c1` stands 22.1 nM; under `N#CC(C#N)=Cc1c(-c2ccc(O)cc2)[nH]c2ccccc12`, 87.7 nM.
As for `CN/N=C/c1c(-c2ccc(O)cc2)[nH]c2ccccc12`, the IC50 in the assay on MCF7 worked out at 17.7 nM; in the assay on MDA-MB-231, 47.5 nM.
On to `O=C(COc1ccc(-c2cc3ccccc3[nH]2)cc1)N(CCO)CCO`, for which the IC50 in the assay on MCF7 amounted to 27.5 nM. That is a double-digit nanomolar value.
Same read-out and setting: as for `O=C(COc1ccc(-c2cc3ccccc3[nH]2)cc1)Nc1cnccn1`, the figure is 36.3 nM; as for `O=C(COc1ccc(-c2cc3ccccc3[nH]2)cc1)NCCO`, 96.8 nM; as for `O=C(COc1ccc(-c2cc3ccccc3[nH]2)cc1)NNc1ccccc1`, 28 nM.
On the same count and under the same terms, as for `Cc1cc(C)n(C(=O)COc2ccc(-c3cc4ccccc4[nH]3)cc2)n1`, the figure is 43.2 nM.
As for `Cc1cc(NS(=O)(=O)c2ccc(NC(=O)COc3ccc(-c4cc5ccccc5[nH]4)cc3)cc2)no1`, the IC50 with MCF7 is 17.5 nM; in the assay with MDA-MB-231, 9.56 nM.
Consider `CC1=NN(C(=O)COc2ccc(-c3cc4ccccc4[nH]3)cc2)C(=O)C1`, for which, in the assay on MCF7, the IC50 worked out at 31.8 nM.
